Assay [1] has as its target T1, P2Y purinoceptor 1 (Homo sapiens, UniProt P47900). Put plainly: Antagonist activity at human P2Y1R expressed in human 1321N1 cells assessed as inhibition of 2-MeSADP-induced increase in intracellular calcium mobilization at 10 uM. The format is functional, cell-based. The procedure, abridged:
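hP2Y1R-expressing 1321N1 cells were kept in DMEM with 5% FBS and geneticin, grown overnight to about 60–80% confluency, and loaded with Calcium 4 dye for 1 h at room temperature without washing. Test compound at 10 µM was added 20 min before 2-MeSADP (30 nM; curves 10−9–10−5 M). Read-out was fluorescence (ex 485/em 525 nm), peak minus basal, in triplicate.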
Background: A change in cytosolic calcium serves as a functional read-out for many receptors and channels.

The target of assay [2] is T1, P2Y purinoceptor 1. Kind of assay: Antagonist activity at human P2Y1R expressed in human 1321N1 cells assessed as inhibition of 2-MeSADP-induced increase in intracellular inositol phosphate generation. The format is functional, cell-based. The procedure, abridged:
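In 1321N1 cells stably expressing hP2Y1R, cells were labeled 18–24 h at 37°C with 2-[3H]myo-inositol in inositol-free DMEM. Agonist-stimulated [3H]inositol phosphate accumulation was measured over 10 min at 37°C with 10 mM LiCl. Total inositol phosphates were separated by anion-exchange chromatography. IC50 is the mean of 3 independent concentration-effect curves.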

Assay [3] concerns the target T1, P2Y purinoceptor 1. Put plainly: Displacement of [125I]MRS2500 from human P2Y1R expressed in Sf9 cell membrane. In a few lines:
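Competition binding used membranes of Sf9 insect cells expressing hP2Y1R, with [125I]MRS2500 at approximately 0.2 nM.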

The target of assay [4] is T1, P2Y purinoceptor 1. Kind of assay: Displacement of [125I]MRS2500 from human P2Y1R expressed in Sf9 cell membrane at 20 uM. In a few lines: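 Binding screen used hP2Y1R-expressing Sf9 cell membranes and about 0.2 nM [125I]MRS2500. Each test compound was applied at 20 µM, and the value is percent inhibition of specific radioligand binding.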
A general note: In a radioligand displacement assay an active substance lowers the binding of a labelled ligand.

From ChEMBL document CHEMBL2069288, “Virtual screening leads to the discovery of novel non-nucleotide P2Y₁ receptor antagonists” (Bioorg Med Chem, 2012) come the findings set out here.

Each structure is given as a SMILES string.

T1 sequence (P47900 whole entry): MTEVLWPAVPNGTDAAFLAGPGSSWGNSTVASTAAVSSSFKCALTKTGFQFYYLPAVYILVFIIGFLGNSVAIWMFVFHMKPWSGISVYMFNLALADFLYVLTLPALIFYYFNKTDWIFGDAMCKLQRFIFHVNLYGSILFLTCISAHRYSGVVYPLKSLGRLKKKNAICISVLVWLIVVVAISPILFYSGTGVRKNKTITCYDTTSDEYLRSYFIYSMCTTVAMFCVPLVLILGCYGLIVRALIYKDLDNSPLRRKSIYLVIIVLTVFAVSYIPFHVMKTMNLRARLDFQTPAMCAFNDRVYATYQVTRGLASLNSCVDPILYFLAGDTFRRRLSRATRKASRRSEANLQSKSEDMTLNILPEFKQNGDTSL

The term inhibition denotes the change of the read-out against control, counted positive when it falls. As a reminder, the IC50 is the concentration that gives 50% inhibition. One may read the Ki as a dissociation constant, usually derived from enzyme kinetics or from competition with a known ligand. On to `Cc1noc(NS(=O)(=O)c2ccc(NC(=O)Nc3ccc(Cl)c(Cl)c3)cc2)c1C`, for which the inhibition on P2Y purinoceptor 1 [1] was found to be 36.8%. Besides, on P2Y purinoceptor 1 [2], the IC50 was 0.14 µM. This compound gave a Ki on P2Y purinoceptor 1 [3] of 13 µM.

`COc1cc(NS(=O)(=O)c2ccc(NC(=O)Nc3cccc(Cl)c3)cc2)nc(OC)n1` returned a Ki at P2Y purinoceptor 1 [3] of 6 µM.

On to `O=C(CSC1=NC(=O)N(CCCN2CCOCC2)C2CCCC12)Nc1ccc2c(c1)OCO2` (configuration not stated), for which, on P2Y purinoceptor 1 [4], the inhibition was 20%.

In the case of `Cc1noc(NS(=O)(=O)c2ccc(NC(=O)Nc3cc(F)cc(F)c3)cc2)c1C`, the inhibition at P2Y purinoceptor 1 [1] was found to be 10.2%. The same compound displayed an inhibition constant Ki on P2Y purinoceptor 1 [3] not below 100 µM.

`Cc1noc(NS(=O)(=O)c2ccc(NC(=O)Nc3ccc(F)c(Cl)c3)cc2)c1C`: the inhibition at P2Y purinoceptor 1 [1] amounted to 31.3%. For the same compound, the Ki on P2Y purinoceptor 1 [3] was 42 µM.

The compound `CC1=C2C(=O)NC(SCC(=O)Nc3ccc(S(=O)(=O)NCCCC(=O)O)cc3)=NC2SC1C(=O)O` (configuration not stated) gave an inhibition at P2Y purinoceptor 1 [4] of 30%.

Compound `Cn1c(=O)[nH]c(=O)c2nc(NCCCO)n(CC(O)COc3ccccc3)c21` (configuration not stated) had an inhibition at P2Y purinoceptor 1 [4] of 20%.

On to `Cn1nnc2c(Cc3ccc(S(N)(=O)=O)cc3)ncnc21`, for which the inhibition on P2Y purinoceptor 1 [4] came to 20%.

On to `Cc1noc(NS(=O)(=O)c2ccc(NC(=O)Nc3ccc(C(F)(F)F)cc3)cc2)c1C`, for which the inhibition at P2Y purinoceptor 1 [1] worked out at 32.7%. The compound further yielded a Ki on P2Y purinoceptor 1 [3] of 45 µM.

Regarding `Cc1cc(NC(=O)CSc2ccc3nnc(CCNS(=O)(=O)c4ccccc4)n3n2)no1`, on P2Y purinoceptor 1 [4], the inhibition was 20%.

Regarding `CN(C)CCCN(C(=O)c1ccco1)c1nc2cc3c(cc2s1)OCO3`, the inhibition at P2Y purinoceptor 1 [4] was found to be 40%.

As to `Cc1noc(NS(=O)(=O)c2ccc(NC(=O)Nc3cc(Cl)cc(Cl)c3)cc2)c1C`, at P2Y purinoceptor 1 [1], the inhibition came to 17.6%. This compound also came in with an inhibition constant (Ki) at P2Y purinoceptor 1 [3] of 27 µM.

The compound `COc1ccc(S(=O)(=O)Nc2ccc3c(c2)C(=O)Nc2ccccc2O3)cc1OC` gave an inhibition on P2Y purinoceptor 1 [4] of 20%.

For `COc1ccc(NC(=O)Nc2ccc(S(=O)(=O)Nc3onc(C)c3C)cc2)cc1OC`, the inhibition is less than 10% on P2Y purinoceptor 1 [4] and 9.1% on P2Y purinoceptor 1 [1].

As to `COc1ccc(S(=O)(=O)NCC(c2ccc3c(c2)OCO3)N2CCN(C)CC2)cc1OC` (configuration not stated), on P2Y purinoceptor 1 [4], the inhibition was determined as 20%.

For the compound `Cc1noc(NS(=O)(=O)c2ccc(NC(=O)Nc3ccc(F)c(F)c3)cc2)c1C`, the inhibition on P2Y purinoceptor 1 [4] was less than 10%; at P2Y purinoceptor 1 [1], 11.3%.

Consider `Cc1noc(NS(=O)(=O)c2ccc(NC(=O)Nc3cccc(Cl)c3)cc2)c1C`, for which, at P2Y purinoceptor 1 [1], the inhibition is 21.7%. Also, the Ki on P2Y purinoceptor 1 [3] is not below 100 µM.

Take `Cc1ccc(NC(=O)Nc2ccc(S(=O)(=O)Nc3onc(C)c3C)cc2)cc1C`: the inhibition is less than 10% at P2Y purinoceptor 1 [4] and 9.4% at P2Y purinoceptor 1 [1]. For the same compound, at P2Y purinoceptor 1 [2], the IC50 worked out at 0.13 µM.

`CCc1nnc(NS(=O)(=O)c2ccc(NC(=O)Nc3ccc(C(F)(F)F)cc3)cc2)s1` yielded a Ki at P2Y purinoceptor 1 [3] of 10 µM. This lies in the double-digit micromolar range.

Turning to `Cc1noc(NS(=O)(=O)c2ccc(NC(=O)Nc3ccccc3)cc2)c1C`, the inhibition is less than 10% at P2Y purinoceptor 1 [4] and less than 5% at P2Y purinoceptor 1 [1].
